# Test results from paper PMC6300088 (Pharmaceutical Biology, 2018).
# Like-named read-outs stand apart in the source and are kept apart here.
# How the values were obtained:
# [1] = tested on: L5178Y human ABCB1-transfected subline (MDR); assay: Cytotoxic effect; type: cell-based, mouse; conditions: 24 h; for IC50: L5178Y, read-out: CA on MDR cells (IC50); for CA on MDR cells (IC50): cytotoxic activity, MTT, mean ± SD, n = 3
# ABCB1 (P-glycoprotein) = type: cell-based, human; conditions: for FL-1 (mean fluorescence intensity of the cells): MDR cells, rhodamine 123; for FAR (fluorescence activity ratio): rhodamine 123 retention
# [2] = tested on: L5178Y mouse T-cell lymphoma cells: parent, PAR cells; assay: Antiproliferative effect; type: cell-based; conditions: 72 h, read-out: AA on PAR cells (IC50)
# [3] = tested on: L5178Y human ABCB1-transfected subline (MDR); assay: Antiproliferative effect; type: cell-based, mouse; conditions: 72 h, read-out: AA on MDR cells (IC50)
# [4] = tested on: L5178Y mouse T-cell lymphoma cells: parent, PAR cells; assay: Cytotoxic effect; type: cell-based; conditions: 24 h; for IC50: Mus musculus, L5178Y, read-out: CA on PAR cells (IC50)
# [5] = tested on: MCF7MX (BCRP overexpressing human epithelial breast cancer cell line); conditions: read-out: IC50 against MCF7MX; ref Mirzaei et al. [2017]; cited from earlier work
# [6] = tested on: multidrug resistant mouse T-lymphoma cells overexpressing the ABCB1 transporter; assay: Checkerboard combination assay with doxorubicin; type: cell-based; conditions: MDR cells
# In short: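 L5178Y mouse T-lymphoma cells transfected with human ABCB1 (MDR), 6 × 10^3 per well in McCoy's 5A. Checkerboard layout with doxorubicin diluted horizontally (final concentration stated as 17.242 μM) and test compound diluted vertically. Incubated 72 h at 37 °C in 5% CO2. MTT added (5 mg/mL stock) for 4 h at 37 °C, then 10% SDS in 0.01 M HCl overnight at 37 °C.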
# HL-60/MX2 (MDR) = conditions: read-out: IC50 against HL-60/MX2; ref Kubrak et al. [2017]; cited from earlier work
# [7] = tested on: CEM/C1 (lymphoblastic leukaemia); conditions: read-out: IC50 against CEM/C1; ref Kubrak et al. [2017]; cited from earlier work
# [8] = tested on: NIH/3T3 mouse embryonic fibroblast cell line; assay: Cytotoxic effect; type: cell-based; conditions: cytotoxic activity on normal murine fibroblasts, 24 h, MTT, mean ± SD, n = 3
# [9] = tested on: HCT-15 (colon cancer) cells; conditions: HCT-15 cells; ref Kim et al. [2007]; cited from earlier work
SMILES,IC50 [1] [µM],FL-1 (mean fluorescence intensity of the cells) (ABCB1 (P-glycoprotein); 2 µM),FAR (fluorescence activity ratio) (ABCB1 (P-glycoprotein); 2 µM),FAR (fluorescence activity ratio) (ABCB1 (P-glycoprotein); 20 µM),IC50 [2] [µM],IC50 [3] [µM],IC50 [4] [µM],FL-1 (mean fluorescence intensity of the cells) (ABCB1 (P-glycoprotein); 20 µM),further results
"CC(C)(O)[C@H](O)COc1c2occc2cc2ccc(=O)oc12 [Heraclenol (9), heraclenol]",> 100,0.995,1.37,1.30,52.3 ± 2.12,46.6 ± 0.47,> 100,–,"CA on MDR cells (IC50) [1]: no toxic effects; CA on PAR cells (IC50) ([4]; cytotoxic activity, MTT, mean ± SD, n = 3): no toxic effects"
"COc1cccc2c1C(=O)c1c(O)c3c(c(O)c1C2=O)C[C@@](O)(C(=O)CO)C[C@@H]3O[C@H]1C[C@H](N)[C@H](O)[C@H](C)O1 [Doxorubicin, doxorubicin, reference compound]",7.15 ± 0.358,–,–,–,0.054 ± 0.005,0.468 ± 0.065,0.377 ± 0.02,–,–
COc1c2occc2cc2ccc(=O)oc12 [8-Methoxypsoralen],–,–,–,–,–,–,–,–,IC50 [5]: 0.0011 ± 0.00091 µM
"COc1cc2c(cc1OC)CN(CCc1ccc(NC(=O)c3cc(OC)c(OC)cc3NC(=O)c3cnc4ccccc4c3)cc1)CC2 [Tariquidar, tariquidar, reference compound]",–,–,–,–,–,–,–,–,"FL-1 (mean fluorescence intensity of the cells) (ABCB1 (P-glycoprotein); 0.02 µM): 119; FAR (fluorescence activity ratio) (ABCB1 (P-glycoprotein); 0.02 µM): 100.68; FAR (fluorescence activity ratio) (ABCB1 (P-glycoprotein); 0.02 µM, listed as tariquidar): 100"
"CC1(C)O[C@@H]1COc1c2occc2cc2ccc(=O)oc12 [Heraclenin (8), heraclenin]",83.9 ± 1.68,0.942,1.29,0.78,32.7 ± 2.4,46.5 ± 1.22,65.8 ± 1,0.57,Interaction ([6]; listed as Heraclenin): Slight synergism; Interaction ([6]; listed as heraclenin (8)): slight synergistic effect
COc1c2ccoc2c(OC)c2oc(=O)ccc12 [isopimpinellin],–,–,–,–,–,–,–,–,IC50 (HL-60/MX2 (MDR)): 26 ± 5.7 µM
COc1c2ccoc2c(OCC=C(C)C)c2oc(=O)ccc12 [phellopterin],–,–,–,–,–,–,–,–,IC50 [7]: 8 ± 4 µM
"CC(C)=CCOc1c2occc2cc2ccc(=O)oc12 [Imperatorin (6), imperatorin]",> 100,0.727,0.62,0.66,36.1 ± 0.91,42.2 ± 0.88,52.6 ± 4.19,0.783,CA on MDR cells (IC50) [1]: without any toxicity; CA on NIH/3T3 cells (IC50) [8]: no toxic activity
"CC1(C)O[C@H]1COc1c2ccoc2cc2oc(=O)ccc12 [Oxypeucedanin (3), oxypeucedanin]",66.7,0.9,0.76,2.22,26 ± 1.27,28.9 ± 0.73,40.3 ± 0.63,2.62,"FAR (fluorescence activity ratio) (ABCB1 (P-glycoprotein); 20 µM, listed as oxypeucedanin (3)): moderate ABCB1 inhibiting effect; Interaction ([6]; listed as Oxypeucedanin): Slight synergism; Interaction ([6]; listed as oxypeucedanin (3)): slight synergistic effect; ED50, cell proliferation [9]: 3.4 ± 0.3 µg/mL"
